Laboratory results reported in ChEMBL document CHEMBL4622933, “Targeting the TS dimer interface in bifunctional Cryptosporidium hominis TS-DHFR from parasitic protozoa: Virtual screening identifies novel TS allosteric inhibitors” (Bioorg Med Chem Lett, 2020).
Active and inactive are the calls of the source. No cut-off for these calls is given here.

Legend:
Cryptosporidium hominis [1] = assay: Inhibition of Cryptosporidium hominis thymidylate synthase assessed as H2F formation at 500 uM preincubated for 30 mins followed by addition of radiolabelled CH2H4F and dUMP by HPLC-coupled flow scintillation analysis relative to control
Outline: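 Bifunctional C. hominis TS-DHFR is preincubated with compound for 30 min, then dUMP and radiolabelled CH2H4F are added to start the reaction. TS turnover of CH2H4F to H2F is followed by HPLC with radioactivity flow detection, and results are expressed as % inhibition.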

Cryptosporidium hominis [2] = assay: Inhibition of Cryptosporidium hominis dihydrofolate reductase assessed as H4F formation at 500 uM preincubated for 30 mins followed by addition of radiolabelled H2F and dUMP by HPLC-coupled flow scintillation analysis relative to control
Outline: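 DHFR activity of bifunctional C. hominis TS-DHFR uses a radiometric assay. Conversion of radiolabelled H2F to H4F is followed by HPLC, and % inhibition is reported. The assay is run as a counter-screen for compound aggregation and nonspecific effects.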

[3] = Inhibition of Cryptosporidium hominis thymidylate synthase assessed as H2F formation preincubated for 30 mins followed by addition of radiolabelled CH2H4F and inactive dUMP by HPLC-coupled flow scintillation analysis
[4] = target: Thymidylate synthase (TS) (Homo sapiens, UniProt P04818); assay: Inhibition of human TS at 500 uM relative to control; settings: human thymidylate synthase enzyme (single protein)
Sequence of Thymidylate synthase (TS) (P04818 whole entry): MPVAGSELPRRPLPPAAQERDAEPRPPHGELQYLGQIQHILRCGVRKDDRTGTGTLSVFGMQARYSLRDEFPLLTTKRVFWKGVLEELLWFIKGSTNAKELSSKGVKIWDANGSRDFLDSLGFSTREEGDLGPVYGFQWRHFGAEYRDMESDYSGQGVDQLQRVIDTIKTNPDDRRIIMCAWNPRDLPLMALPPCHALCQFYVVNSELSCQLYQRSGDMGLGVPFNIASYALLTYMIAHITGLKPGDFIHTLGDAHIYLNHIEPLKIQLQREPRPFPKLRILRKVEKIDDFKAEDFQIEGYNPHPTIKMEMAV
Outline: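 Human TS enzyme is incubated with compound in the absence of dUMP, then TS activity is measured.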

[5] = Selectivity index, ratio of inhibition of human TS to inhibition of Cryptosporidium hominis thymidylate synthase-dihydrofolate reductase
[6] = Inhibition of Cryptosporidium hominis thymidylate synthase assessed as H2F formation preincubated for 30 mins followed by addition of radiolabelled CH2H4F and active dUMP by HPLC-coupled flow scintillation analysis

| SMILES | inhibition (Cryptosporidium hominis [1]) | also measured |
| --- | --- | --- |
| OC(CNCc1ccc2c(c1)OCO2)COc1ccc(-c2ccccc2)cc1 (centres undefined) | 87% | inhibition (Cryptosporidium hominis [2]): 26% |
| OC(CNCc1ccc2c(c1)OCO2)CSc1ccccc1 (centres undefined) | 34% |  |
| COc1ccc(Cn2c(=O)c3[nH]cnc3n(-c3cccc([S+](C)[O-])c3)c2=O)cc1 (centres undefined) | < 5% |  |
| OC(CNCc1ccc2c(c1)OCO2)COc1ccc(F)cc1 (centres undefined) | 7% |  |
| OC(CNCc1ccc2c(c1)OCO2)COc1ccc(-c2csnn2)cc1 (centres undefined) | 76% | inhibition (Cryptosporidium hominis [2]): 6% |
| COc1cc(C(=O)O)ccc1OCC(O)CNCc1ccc2c(c1)OCO2 (centres undefined) | < 5% |  |
| CCCCNC1N=C(c2ccccc2)c2ccccc2N(C)C1=O (centres undefined) | 15% |  |
| O=C(O)CCC(=O)Nc1ccc(S(=O)(=O)Nc2ccc(C(F)(F)F)cc2)cc1 | inactive |  |
| CC(C)(CC(=O)O)CC(=O)NCc1c(Cl)cccc1Oc1ccccc1 | inactive |  |
| Cc1ccc(C)c(OCC(O)CNCc2ccc3c(c2)OCO3)c1C (centres undefined) | 48% |  |
| COc1cc(C(C)=O)ccc1OCC(O)CNCc1ccc2c(c1)OCO2 (centres undefined) | 20% |  |

Further lines, with some results ahead:

| inhibition (Cryptosporidium hominis [1]) | SMILES | also measured |
| --- | --- | --- |
| < 5% | Cc1ccccc1-n1c(=O)n(Cc2ccc(C(=O)O)cc2)c(=O)c2[nH]cnc21 |  |
| 83% | OC(CNCc1ccc2c(c1)OCO2)COc1ccc(Cl)c(Cl)c1 (centres undefined) | inhibition (Cryptosporidium hominis [2]): 60% |
| inactive | CCOC(=O)CNC(=O)CSc1nc2ccccc2c(=O)[nH]1 |  |
| 26% | OC(CNCc1ccc2c(c1)OCO2)COc1ccc(Br)cc1 (centres undefined) |  |
| < 5% | COc1ccccc1OCC(O)CNCc1ccc2c(c1)OCO2 (centres undefined) |  |
| 46% | COc1cc(NC(=O)NCc2cccnc2)cc(C(F)(F)F)c1 |  |
| 43% | OC(CNCc1ccc2c(c1)OCO2)CSc1cccs1 (centres undefined) |  |
| 55% | Cc1ccc(OCC(O)CNCc2ccc3c(c2)OCO3)cc1C (centres undefined) |  |
| 55% | CC(=O)c1ccc(OCC(O)CNCc2ccc3c(c2)OCO3)cc1 (centres undefined) |  |
| 83% | Cc1cc(Cl)cc(Br)c1OCC(O)CNCc1ccc2c(c1)OCO2 (centres undefined) | IC50 [3]: 172 µM; inhibition at 500 µM [4]: 50%; Ratio [5]: 2; inhibition (Cryptosporidium hominis [2]): 19%; IC50 [6]: 304 µM |
